Test results as given in ChEMBL document CHEMBL5338825, “Structure-Based Discovery of Inhibitors of the SARS-CoV-2 Nsp14 N7-Methyltransferase” (J Med Chem, 2023).
Active and inactive are the calls of the source. The rule behind the calls is not given here.

Legend:
[1] = target: Histone-lysine N-methyltransferase SUV39H1 (Homo sapiens, UniProt O43463); test: Inhibition of human SUV39H1 using Biotin-tagged histone H3 and 3H-SAM as substrate incubated for 1 hrs by TopCount scintillation proximity assay
Chain of Histone-lysine N-methyltransferase SUV39H1 (O43463 whole entry): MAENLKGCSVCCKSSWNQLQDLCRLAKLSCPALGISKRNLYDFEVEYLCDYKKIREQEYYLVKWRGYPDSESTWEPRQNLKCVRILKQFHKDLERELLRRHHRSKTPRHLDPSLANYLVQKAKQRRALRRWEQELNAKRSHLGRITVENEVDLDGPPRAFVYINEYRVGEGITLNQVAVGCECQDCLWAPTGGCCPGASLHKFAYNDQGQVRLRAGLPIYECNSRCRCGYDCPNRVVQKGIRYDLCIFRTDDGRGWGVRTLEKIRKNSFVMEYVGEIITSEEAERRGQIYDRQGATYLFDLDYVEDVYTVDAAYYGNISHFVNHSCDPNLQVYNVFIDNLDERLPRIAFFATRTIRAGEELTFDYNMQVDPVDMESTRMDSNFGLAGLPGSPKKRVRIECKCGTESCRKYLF
How it was run: (§1)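 Radiometric human methyltransferase assay. Enzymes showing >50% inhibition at a 10 μM single-point screen went on to concentration–response in triplicate to derive IC50.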

[2] = Aggregation property of the compound in KPi buffer at pH 7.0 assessed as formation of colloid-like particles by dynamic light scattering analysis; assay type: physicochemical
How it was run: (§2)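 Compounds diluted as 8-point half-log series in filtered 50 mM KPi, pH 7.0, with 1% v/v DMSO final. Particles detected by dynamic light scattering, triplicate at each concentration. CAC taken as the intersection of separate nonlinear fits to aggregating (>10^6 scattering intensity) and non-aggregating data.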

[3] = target: Histone-lysine N-methyltransferase EHMT1 (Homo sapiens, UniProt Q9H9B1); test: Inhibition of human GLP using biotin-tagged Histone H3 and 3H-SAM as substrate incubated for 1 hrs by TopCount scintillation proximity assay
Chain of Histone-lysine N-methyltransferase EHMT1 (Q9H9B1 whole entry): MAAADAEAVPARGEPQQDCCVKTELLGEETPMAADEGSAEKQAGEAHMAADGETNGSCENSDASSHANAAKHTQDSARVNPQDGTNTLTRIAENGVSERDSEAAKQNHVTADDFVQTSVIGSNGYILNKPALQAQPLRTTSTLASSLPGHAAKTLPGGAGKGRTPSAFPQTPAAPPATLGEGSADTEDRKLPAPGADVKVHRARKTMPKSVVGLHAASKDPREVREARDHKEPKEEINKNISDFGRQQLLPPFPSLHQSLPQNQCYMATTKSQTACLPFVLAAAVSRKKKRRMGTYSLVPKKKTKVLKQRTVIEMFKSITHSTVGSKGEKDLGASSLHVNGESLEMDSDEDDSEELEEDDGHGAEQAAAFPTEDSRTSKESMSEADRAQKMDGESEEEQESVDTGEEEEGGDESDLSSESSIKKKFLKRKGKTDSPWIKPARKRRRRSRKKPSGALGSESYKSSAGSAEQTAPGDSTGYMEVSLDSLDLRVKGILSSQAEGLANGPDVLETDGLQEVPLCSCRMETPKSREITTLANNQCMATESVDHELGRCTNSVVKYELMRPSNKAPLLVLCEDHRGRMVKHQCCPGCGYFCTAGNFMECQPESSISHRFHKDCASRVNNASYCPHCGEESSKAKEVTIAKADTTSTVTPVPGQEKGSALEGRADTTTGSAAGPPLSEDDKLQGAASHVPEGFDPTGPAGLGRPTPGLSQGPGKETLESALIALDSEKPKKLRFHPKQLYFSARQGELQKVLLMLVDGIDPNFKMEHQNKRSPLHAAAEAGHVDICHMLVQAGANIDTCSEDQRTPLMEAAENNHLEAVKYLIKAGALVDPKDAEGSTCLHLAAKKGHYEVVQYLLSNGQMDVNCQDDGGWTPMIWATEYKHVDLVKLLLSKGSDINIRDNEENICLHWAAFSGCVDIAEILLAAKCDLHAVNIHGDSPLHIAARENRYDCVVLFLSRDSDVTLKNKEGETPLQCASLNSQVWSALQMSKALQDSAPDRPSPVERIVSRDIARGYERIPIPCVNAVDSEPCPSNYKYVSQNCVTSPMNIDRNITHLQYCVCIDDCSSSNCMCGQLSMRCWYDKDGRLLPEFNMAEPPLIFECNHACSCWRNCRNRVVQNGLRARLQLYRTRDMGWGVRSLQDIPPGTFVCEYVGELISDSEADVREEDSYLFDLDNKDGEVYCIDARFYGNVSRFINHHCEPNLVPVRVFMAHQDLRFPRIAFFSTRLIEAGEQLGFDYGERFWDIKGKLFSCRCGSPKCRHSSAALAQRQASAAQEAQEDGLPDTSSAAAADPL
How it was run: (§3)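 Radiometric concentration–response for IC50, run on panel methyltransferases showing more than 50% inhibition at a 10 μM screen. Triplicate.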

[4] = target: Histone-lysine N-methyltransferase SMYD3 (Homo sapiens) (UniProt Q9H7B4); test: Inhibition of human SMYD3 using biotin-tagged MAP3K2 and 3H-SAM as substrate at 6 uM incubated for 1 hrs by TopCount scintillation proximity assay relative to control
[5] = target: Histone-lysine N-methyltransferase SUV39H1 (Homo sapiens) (UniProt O43463); test: Inhibition of human SUV39H1 using Biotin-tagged histone H3 and 3H-SAM as substrate at 6 uM incubated for 1 hrs by TopCount scintillation proximity assay relative to control
Chain of Histone-lysine N-methyltransferase SUV39H1 (Homo sapiens) (O43463 whole entry): as the sequence (O43463 whole entry) above

[6] = target: T1, Protein arginine N-methyltransferase 1 (Homo sapiens, UniProt Q99873); test: Inhibition of human PRMT1 using biotin-tagged Histone H4 and 3H-SAM as substrate incubated for 1 hrs by TopCount scintillation proximity assay; how it was run: as §3
[7] = target: Replicase polyprotein 1ab (Severe acute respiratory syndrome coronavirus 2) (UniProt P0DTD1); test: Non-covalent inhibition of N-terminal 6His/SUMO-tagged SARS-CoV-2 NSP14 expressed in Escherichia coli Rosetta 2 (DE3) PlysS cells using 5'GpppACCCCCCCCC-Biotin 3' and 3H-SAM as substrates at 10 fold IC50 concentration incubated for 60 mins by rapid dilution method
How it was run: (§4)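 Jump dilution: Nsp14 at 100-fold its assay concentration (assay level 1.5 nM) preincubated with compound for 1 h at room temperature. Then diluted 100-fold into assay buffer containing RNA substrate and SAM, and recovery of methyltransferase activity monitored.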

Homo sapiens [8] = species on record: Homo sapiens; test: Inhibition of MDH (unknown origin) using oxaloacetic acid as substrate preincubated with compound for 5 mins followed by substrate addition and measured after 1.5 min in the presence of NADH by absorbance based plate reader analysis; conditions: time 6.5 min
How it was run: (§5)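 MDH assay at room temperature in 50 mM KPi, pH 7.0, with 1% v/v DMSO final. Compound preincubated 5 min with 2 nM enzyme. Reaction started with 200 μM NADH plus 200 μM oxaloacetic acid, and absorbance followed at 340 nm for 1 min 30 s. Initial rate divided by the DMSO control rate. Single top concentration in triplicate; eight-point half-log curves in triplicate where inhibition exceeded 40%.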

[9] = target: T2, Histone-lysine N-methyltransferase, H3 lysine-79 specific (Homo sapiens, UniProt Q8TEK3); test: Inhibition of human DOT1L using chicken nucleosome and 3H-SAM as substrate at 6 uM incubated for 1 hrs by TopCount scintillation proximity assay relative to control
[10] = target: Replicase polyprotein 1ab (Severe acute respiratory syndrome coronavirus 2) (UniProt P0DTD1); test: Competitive inhibition of N-terminal 6His/SUMO-tagged SARS-CoV-2 NSP14 expressed in Escherichia coli Rosetta 2 (DE3) PlysS cells using 5'GpppACCCCCCCCC-Biotin 3' and 3H-SAM as substrates at increasing concentration incubated for 30 mins by TopCount scintillation proximity assay
How it was run: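 Competition pattern read from IC50 shifts. […] Separately, SAM fixed at 1.25 μM (5× Km) with RNA varied up to 0.5 μM (10× Km). A linear rise of IC50 with substrate concentration was taken as competitive inhibition.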

[11] = target: Protein arginine N-methyltransferase 9 (Homo sapiens) (UniProt Q6P2P2); test: Inhibition of human PRMT9 using biotin-tagged SAP145 and 3H-SAM as substrate at 6 uM incubated for 1 hrs by TopCount scintillation proximity assay relative to control
Chain of Protein arginine N-methyltransferase 9 (Homo sapiens) (Q6P2P2 whole entry): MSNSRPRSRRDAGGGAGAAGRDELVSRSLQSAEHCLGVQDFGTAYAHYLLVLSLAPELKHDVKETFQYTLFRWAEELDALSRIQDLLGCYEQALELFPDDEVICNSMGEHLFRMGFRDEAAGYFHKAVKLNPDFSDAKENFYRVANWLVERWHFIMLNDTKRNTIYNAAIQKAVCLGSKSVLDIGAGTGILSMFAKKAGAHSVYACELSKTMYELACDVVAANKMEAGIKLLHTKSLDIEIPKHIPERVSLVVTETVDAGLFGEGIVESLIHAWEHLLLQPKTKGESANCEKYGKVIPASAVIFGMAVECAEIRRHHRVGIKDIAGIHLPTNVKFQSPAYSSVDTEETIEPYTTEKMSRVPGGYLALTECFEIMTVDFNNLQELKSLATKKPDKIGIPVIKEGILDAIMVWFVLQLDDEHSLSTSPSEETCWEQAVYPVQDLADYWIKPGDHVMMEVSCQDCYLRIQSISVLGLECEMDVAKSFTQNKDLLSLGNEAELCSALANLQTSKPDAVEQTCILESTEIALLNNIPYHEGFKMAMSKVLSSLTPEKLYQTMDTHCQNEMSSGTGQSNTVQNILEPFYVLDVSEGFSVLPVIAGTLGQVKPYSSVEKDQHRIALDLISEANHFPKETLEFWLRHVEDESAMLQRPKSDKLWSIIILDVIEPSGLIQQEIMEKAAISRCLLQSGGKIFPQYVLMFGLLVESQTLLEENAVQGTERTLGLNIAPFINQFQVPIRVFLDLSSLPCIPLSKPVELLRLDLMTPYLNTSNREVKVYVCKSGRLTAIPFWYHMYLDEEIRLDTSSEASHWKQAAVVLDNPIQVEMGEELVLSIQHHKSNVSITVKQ

[12] = target: Replicase polyprotein 1ab (Severe acute respiratory syndrome coronavirus 2, UniProt P0DTD1); test: Inhibition of N-terminal 6His/SUMO-tagged SARS-CoV-2 NSP14 expressed in Escherichia coli Rosetta 2 (DE3) PlysS cells using 5'GpppACCCCCCCCC-Biotin 3' and 3H-SAM as substrates incubated for 30 mins by TopCount scintillation proximity assay
[13] = target: T3, Histone-lysine N-methyltransferase 2A (Homo sapiens, UniProt Q03164); test: Inhibition of human MLL1 using biotin-tagged Histone H3 and 3H-SAM as substrate incubated for 1 hrs by TopCount scintillation proximity assay; how it was run: as §3
[14] = target: T4, Protein arginine N-methyltransferase 3 (Homo sapiens, UniProt O60678); test: Inhibition of human PRMT3 using biotin-tagged Histone H4 and 3H-SAM as substrate incubated for 1 hrs by TopCount scintillation proximity assay; how it was run: as §3
Target sequence in this assay (O60678 whole entry): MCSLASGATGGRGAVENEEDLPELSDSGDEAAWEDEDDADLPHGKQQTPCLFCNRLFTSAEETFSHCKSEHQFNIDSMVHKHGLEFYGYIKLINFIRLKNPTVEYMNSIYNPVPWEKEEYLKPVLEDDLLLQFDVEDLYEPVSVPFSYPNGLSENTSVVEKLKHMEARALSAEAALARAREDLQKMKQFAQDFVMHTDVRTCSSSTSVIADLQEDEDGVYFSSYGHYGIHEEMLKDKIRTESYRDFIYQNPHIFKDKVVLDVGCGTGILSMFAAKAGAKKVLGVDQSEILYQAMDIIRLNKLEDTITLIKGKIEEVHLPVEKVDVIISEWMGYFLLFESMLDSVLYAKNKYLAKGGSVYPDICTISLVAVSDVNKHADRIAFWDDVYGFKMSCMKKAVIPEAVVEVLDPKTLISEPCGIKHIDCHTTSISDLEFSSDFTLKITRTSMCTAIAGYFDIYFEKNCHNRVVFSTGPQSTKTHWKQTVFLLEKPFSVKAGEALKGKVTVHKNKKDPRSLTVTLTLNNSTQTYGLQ

Bacteria [15] = test: Inhibition of beta-lactamase AmpC (unknown origin) pre-incubated with compound for 5 mins followed by substrate addition and measured after 1.5 mins by absorbance based plate reader analysis; conditions: time 6.5 min
How it was run: (§6)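 AmpC at 2 nM preincubated 5 min with compound at room temperature in 50 mM KPi, pH 7.0, with 1% v/v DMSO. Started with 50 μM CENTA (read at 405 nm) or 50 μM nitrocefin (read at 490 nm), monitored 1 min 30 s. Initial rate taken as % of DMSO control. Top concentration in triplicate; eight-point half-log curves in triplicate where inhibition exceeded 40%.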

[16] = target: T2, Histone-lysine N-methyltransferase, H3 lysine-79 specific; test: Inhibition of human DOT1L using chicken nucleosome and 3H-SAM as substrate incubated for 1 hrs by TopCount scintillation proximity assay; how it was run: as §3
[17] = target: RNA 5'-monophosphate methyltransferase (Homo sapiens) (UniProt Q7Z5W3); test: Inhibition of human BCDIN3D using biotin-tagged microRNA-145 and 3H-SAM as substrate at 6 uM incubated for 1 hrs by TopCount scintillation proximity assay relative to control
[18] = target: T3, Histone-lysine N-methyltransferase 2A; test: Inhibition of human MLL1 using biotin-tagged Histone H3 and 3H-SAM as substrate at 6 uM incubated for 1 hrs by TopCount scintillation proximity assay relative to control
[19] = target: T1, Protein arginine N-methyltransferase 1; test: Inhibition of human PRMT1 using biotin-tagged Histone H4 and 3H-SAM as substrate at 6 uM incubated for 1 hrs by TopCount scintillation proximity assay relative to control
Homo sapiens [20] = species on record: Homo sapiens; test: Inhibition of MDH (unknown origin) using oxaloacetic acid as substrate preincubated with compound for 5 mins followed by substrate addition and measured after 1.5 min in the presence of NADH and 0.01% Triton-X 100 by absorbance based plate reader analysis; conditions: time 6.5 min
How it was run: (§7)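 Detergent-reversal MDH assay: 50 mM KPi, pH 7.0, with 1% v/v DMSO and 0.01% v/v Triton X-100. Enzyme at 2 nM preincubated 5 min with compound, then started with 200 μM NADH plus 200 μM oxaloacetate. A340 read for 1 min 30 s, rate normalised to DMSO control. Eight-point half-log curves in triplicate.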

Bacteria [21] = test: Inhibition of beta-lactamase AmpC (unknown origin) pre-incubated with compound for 5 mins followed by substrate addition and measured after 1.5 mins in the presence of 0.01% Triton-X 100 by absorbance based plate reader analysis; conditions: time 6.5 min
How it was run: (§8)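 AmpC detergent-reversal assay: 50 mM KPi, pH 7.0, with 1% v/v DMSO and 0.01% v/v Triton X-100. Enzyme at 2 nM preincubated 5 min with compound, then 50 μM CENTA (405 nm) or nitrocefin (490 nm) added. Absorbance followed for 1 min 30 s and rate normalised to DMSO. Eight-point half-log curves in triplicate.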

[22] = target: Protein arginine N-methyltransferase 9 (Homo sapiens, UniProt Q6P2P2); test: Inhibition of human PRMT9 using biotin-tagged SAP145 and 3H-SAM as substrate incubated for 1 hrs by TopCount scintillation proximity assay; how it was run: as §3
Chain of Protein arginine N-methyltransferase 9 (Q6P2P2 whole entry): as the sequence (Q6P2P2 whole entry) above

[23] = target: Histone-lysine N-methyltransferase SMYD3 (Homo sapiens, UniProt Q9H7B4); test: Inhibition of human SMYD3 using biotin-tagged MAP3K2 and 3H-SAM as substrate incubated for 1 hrs by TopCount scintillation proximity assay; how it was run: as §1
[24] = target: T4, Protein arginine N-methyltransferase 3; test: Inhibition of human PRMT3 using biotin-tagged Histone H4 and 3H-SAM as substrate at 6 uM incubated for 1 hrs by TopCount scintillation proximity assay relative to control
Target sequence in this assay (O60678 2-531 limits assumed): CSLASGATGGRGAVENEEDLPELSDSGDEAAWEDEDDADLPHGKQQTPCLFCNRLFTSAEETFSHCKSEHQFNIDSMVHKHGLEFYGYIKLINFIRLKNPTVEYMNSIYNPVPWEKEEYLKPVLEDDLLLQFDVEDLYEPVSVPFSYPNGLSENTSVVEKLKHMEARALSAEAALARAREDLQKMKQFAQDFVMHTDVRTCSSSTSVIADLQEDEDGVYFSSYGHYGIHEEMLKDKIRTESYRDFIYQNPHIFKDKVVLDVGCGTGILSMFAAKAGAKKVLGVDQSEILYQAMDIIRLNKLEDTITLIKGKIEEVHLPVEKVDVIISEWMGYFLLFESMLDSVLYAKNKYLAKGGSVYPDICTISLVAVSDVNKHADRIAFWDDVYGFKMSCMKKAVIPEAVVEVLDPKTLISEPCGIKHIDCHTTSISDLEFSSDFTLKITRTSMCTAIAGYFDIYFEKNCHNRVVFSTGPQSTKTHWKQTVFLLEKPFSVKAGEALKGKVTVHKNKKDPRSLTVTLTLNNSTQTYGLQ

[25] = target: Histone-lysine N-methyltransferase EHMT1 (Homo sapiens) (UniProt Q9H9B1); test: Inhibition of human GLP using biotin-tagged Histone H3 and 3H-SAM as substrate at 6 uM incubated for 1 hrs by TopCount scintillation proximity assay relative to control
Chain of Histone-lysine N-methyltransferase EHMT1 (Homo sapiens) (Q9H9B1 whole entry): as the sequence (Q9H9B1 whole entry) above

[26] = target: RNA 5'-monophosphate methyltransferase (Homo sapiens, UniProt Q7Z5W3); test: Inhibition of human BCDIN3D using biotin-tagged microRNA-145 and 3H-SAM as substrate incubated for 1 hrs by TopCount scintillation proximity assay; how it was run: as §3
Bacteria [27] = test: Inhibition of beta-lactamase AmpC (unknown origin) at 3.8 uM pre-incubated with compound for 5 mins followed by substrate addition and measured after 1.5 mins by absorbance based plate reader analysis; conditions: time 6.5 min; how it was run: as §6
[28] = target: Histone-lysine N-methyltransferase EHMT2 (Homo sapiens, UniProt Q96KQ7); test: Inhibition of human G9a using biotin-tagged Histone H3 and 3H-SAM as substrate incubated for 1 hrs by TopCount scintillation proximity assay; how it was run: as §3
Chain of Histone-lysine N-methyltransferase EHMT2 (Q96KQ7 whole entry): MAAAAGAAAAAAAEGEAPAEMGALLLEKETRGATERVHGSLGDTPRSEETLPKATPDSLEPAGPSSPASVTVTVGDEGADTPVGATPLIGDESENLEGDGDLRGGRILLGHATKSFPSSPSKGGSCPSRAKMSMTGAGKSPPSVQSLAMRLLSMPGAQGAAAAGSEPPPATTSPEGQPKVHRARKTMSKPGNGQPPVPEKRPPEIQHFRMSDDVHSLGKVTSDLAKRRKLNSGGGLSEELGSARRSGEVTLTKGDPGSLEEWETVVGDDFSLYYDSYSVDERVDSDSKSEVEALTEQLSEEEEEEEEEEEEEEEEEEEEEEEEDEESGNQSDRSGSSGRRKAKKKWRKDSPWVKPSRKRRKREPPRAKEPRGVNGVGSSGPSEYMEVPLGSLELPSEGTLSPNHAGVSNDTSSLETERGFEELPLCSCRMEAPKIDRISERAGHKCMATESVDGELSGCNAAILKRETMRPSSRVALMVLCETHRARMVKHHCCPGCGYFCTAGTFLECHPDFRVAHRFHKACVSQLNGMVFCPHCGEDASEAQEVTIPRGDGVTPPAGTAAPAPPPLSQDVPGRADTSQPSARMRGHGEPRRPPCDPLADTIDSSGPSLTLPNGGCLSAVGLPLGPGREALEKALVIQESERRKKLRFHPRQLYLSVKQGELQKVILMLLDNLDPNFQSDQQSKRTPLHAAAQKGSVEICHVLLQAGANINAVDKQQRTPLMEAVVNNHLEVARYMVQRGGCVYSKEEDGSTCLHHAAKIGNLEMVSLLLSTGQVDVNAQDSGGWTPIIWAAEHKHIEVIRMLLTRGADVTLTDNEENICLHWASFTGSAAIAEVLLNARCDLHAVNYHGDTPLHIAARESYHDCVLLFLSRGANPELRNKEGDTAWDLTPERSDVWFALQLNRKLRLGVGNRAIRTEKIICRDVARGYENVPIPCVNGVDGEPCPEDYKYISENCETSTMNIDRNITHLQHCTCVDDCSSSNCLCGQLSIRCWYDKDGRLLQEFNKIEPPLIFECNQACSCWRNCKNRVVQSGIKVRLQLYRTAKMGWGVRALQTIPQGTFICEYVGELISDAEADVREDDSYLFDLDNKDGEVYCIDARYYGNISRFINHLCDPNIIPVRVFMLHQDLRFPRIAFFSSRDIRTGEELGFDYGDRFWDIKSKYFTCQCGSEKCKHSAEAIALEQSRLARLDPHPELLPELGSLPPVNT

Homo sapiens [29] = species on record: Homo sapiens; test: Inhibition of MDH (unknown origin) using oxaloacetic acid as substrate at 3.8 uM preincubated with compound for 5 mins followed by substrate addition and measured after 1.5 min in the presence of NADH and 0.01% Triton-X 100 by absorbance based plate reader analysis; conditions: time 6.5 min; how it was run: as §7
[30] = target: Replicase polyprotein 1ab (Severe acute respiratory syndrome coronavirus 2) (UniProt P0DTD1); test: Reversible covalent inhibition of N-terminal 6His/SUMO-tagged SARS-CoV-2 NSP14 expressed in Escherichia coli Rosetta 2 (DE3) PlysS cells using 5'GpppACCCCCCCCC-Biotin 3' and 3H-SAM as substrates at 10 fold IC50 concentration incubated for 60 mins by rapid dilution method; how it was run: as §4
[31] = target: Replicase polyprotein 1ab (Severe acute respiratory syndrome coronavirus 2) (UniProt P0DTD1); test: Reversible binding affinity to Cys387 of N-terminal 6His/SUMO-tagged SARS-CoV-2 NSP14 expressed in Escherichia coli Rosetta 2 (DE3) PlysS cells using 5'GpppACCCCCCCCC-Biotin 3' and 3H-SAM as substrates incubated for 2 hrs by mass spectrometry analysis
How it was run: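 Nsp14 incubated with 20-fold molar excess of compound for 2 h at 20 °C, then taken into 0.1% formic acid. Separated by HPLC on a 5–95% acetonitrile/water gradient and analysed by ESI time-of-flight MS for protein mass shift.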

[32] = Aggregation property of the compound in KPi buffer at pH 7.0 assessed as formation of colloid-like particles at 3.8 uM by dynamic light scattering analysis; assay type: physicochemical; conditions: pH 7, 3.8 µM; how it was run: as §2
Bacteria [33] = test: Inhibition of beta-lactamase AmpC (unknown origin) at 3.8 uM pre-incubated with compound for 5 mins followed by substrate addition and measured after 1.5 mins in the presence of 0.01% Triton-X 100 by absorbance based plate reader analysis; how it was run: as §8
[34] = target: Replicase polyprotein 1ab (Severe acute respiratory syndrome coronavirus 2) (UniProt P0DTD1); test: Inhibition of N-terminal 6His/SUMO-tagged SARS-CoV-2 NSP14 expressed in Escherichia coli Rosetta 2 (DE3) PlysS cells using 5'GpppACCCCCCCCC-Biotin 3' and 3H-SAM as substrates at 100 uM incubated for 30 mins by TopCount scintillation proximity assay relative to control
Homo sapiens [35] = species on record: Homo sapiens; test: Inhibition of MDH (unknown origin) using oxaloacetic acid as substrate at 3.8 uM preincubated with compound for 5 mins followed by substrate addition and measured after 1.5 min in the presence of NADH by absorbance based plate reader analysis; conditions: time 6.5 min; how it was run: as §5

O=C(COC(=O)c1cc(-c2ccoc2)n[nH]1)Nc1ccc(Br)cc1
IC50 [1]: 4 µM | Activity [2]: Active | IC50 [3]: 26 µM | inhibition [4]: > 50% | inhibition [5]: > 50% | IC50 [6]: 15 µM | inhibition [7]: Active | inhibition (Homo sapiens [8]): Active | inhibition [9]: > 50% | inhibition [10]: Active | inhibition [11]: > 50% | IC50 [12]: 2.2 µM | IC50 [13]: 16 µM | IC50 [14]: 11 µM | inhibition (Bacteria [15]): inactive | IC50 [16]: 7 µM | inhibition [17]: > 50% | inhibition [18]: > 50% | inhibition [19]: > 50% | inhibition (Homo sapiens [20]): inactive | inhibition (Bacteria [21]): inactive | IC50 [22]: 11 µM | IC50 [23]: 8 µM | inhibition [24]: > 50% | inhibition [25]: > 50% | IC50 [26]: 11 µM

N#Cc1ccc(NC(=O)c2cc(C=O)n3c2CCCC3)c2cc(O)ccc12
inhibition (Bacteria [27]): Active | IC50 [3]: 14 µM | IC50 [28]: 30 µM | inhibition (Homo sapiens [29]): inactive | inhibition [30]: Active | Activity [31]: Active | Activity [32]: Active | IC50 [12]: 8 µM | inhibition (Bacteria [33]): inactive | inhibition [34]: > 50% | inhibition (Homo sapiens [35]): Active
